Reference: ChEMBL document CHEMBL1148438, “Discovery of a new family of inhibitors of human cytomegalovirus (HCMV) based upon lipophilic alkyl furano pyrimidine dideoxy nucleosides: action via a novel non-nucleosidic mechanism” (J Med Chem, 2004)

Experiments:
HEL [1] = test: Cytostatic concentration required to inhibit HEL cell proliferation measured at day 4; format: functional; settings: Homo sapiens, 96 h
Method in brief: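 Growing, subconfluent HEL cells were exposed to different compound concentrations, then trypsinized and counted with a Coulter counter. The 50% value was the concentration reducing cell number by 50% relative to untreated cells.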

HEL [2] = test: Effective concentration required to inhibit HCMV Davis strain-induced cytopathicity in human embryonic lung (HEL) fibroblast cell cultures at day 7 of postinfection; format: functional, cell-based; settings: 168 h
Method in brief: (§1)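 Confluent HEL fibroblast monolayers were infected with 100 PFU of HCMV per well and adsorbed for 1-2 h. Residual virus was removed, and cells were kept in MEM with 2% inactivated FCS, 1% L-glutamine and 0.3% sodium bicarbonate plus varying compound concentrations. Cytopathicity was scored at day 7, and EC50 was the concentration reducing virus-induced CPE by 50% versus untreated control.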

HEL [3] = test: Effective concentration required to inhibit HCMV AD169 strain-induced cytopathicity in human embryonic lung (HEL) fibroblast cell cultures at day 7 of postinfection; format: functional, cell-based; settings: 168 h; method in brief: as §1
HEL [4] = test: Minimal cytotoxic concentration required to cause a microscopically visible alteration of HEL cell morphology as measured at day 7 postinfection; format: functional; settings: Homo sapiens, 168 h
Method in brief: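 MCC was assessed within the antiviral assay on confluent HEL monolayers exposed to varying compound concentrations. It was taken at day 7 as the lowest concentration giving microscopically visible cytotoxicity (altered morphology).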

Structure (SMILES)	CC50 (HEL [1])	EC50 (HEL [2])	EC50 (HEL [3])	MCC (HEL [4])
CCCCCCCCCCCCc1cc2cn(C3CCC(CO)O3)c(=O)nc2o1 (stereo not drawn)	> 200 µM	5 µM	3.7 µM	200 µM
CCCCCCCCCc1cc2cn(C3CCC(CO)O3)c(=O)nc2o1 (stereo not drawn)	> 200 µM	1.3 µM	1.2 µM	58 µM
CCCCCCc1cc2cn(C3CCC(CO)O3)c(=O)nc2o1 (stereo not drawn)	143 µM	> 50 µM	32 µM	200 µM
CCCCCCCCCCCc1cc2cn(C3CCC(CO)O3)c(=O)nc2o1 (stereo not drawn)	> 200 µM	1.2 µM	1.4 µM	50 µM
CCCCCCCCCCc1cc2cn(C3CCC(CO)O3)c(=O)nc2o1 (stereo not drawn)	> 200 µM	3.2 µM	2.6 µM	> 20 µM
O=C(O)P(=O)(O)O [FOSCARNET]	500 µM	62 µM	53 µM	> 400 µM
CCCCCCCCCCCCCCc1cc2cn(C3CCC(CO)O3)c(=O)nc2o1 (stereo not drawn)	> 200 µM	40 µM	25 µM	200 µM
CCCCCCCCc1cc2cn(C3CCC(CO)O3)c(=O)nc2o1 (stereo not drawn)	112 µM	3 µM	2.5 µM	20 µM
Nc1ccn(C[C@@H](CO)OCP(=O)(O)O)c(=O)n1 [CIDOFOVIR]	158 µM			> 150 µM
Nc1nc2c(ncn2COC(CO)CO)c(=O)[nH]1 [GANCICLOVIR]	> 150 µM	3.9 µM	2.7 µM	> 150 µM
